High-throughput results as filed in PubChem BioAssay.
STK33 inh: blocks human STK33 kinase activity; Q9BYT3; inhibition, % at 10 µM; purified STK33, MBP phosphorylation, ADP-Glo luminescence; hit rate 0.073% among 320,000;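 active = inhibition at or above 25%, using the most active replicate where run in duplicate; inactive = inhibition below 25%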
H9c2 TAG inh: inhibitors of triacylglycerol accumulation. H9c2 cells, Nile Red lipid (TAG) fluorescence; cells loaded with 200 µM oleic acid. inhibition, % at 12.5 µM. hit rate 0.66% among 230,000;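 active = pattern-corrected inhibition of lipid staining of at least 50% with the nuclear-stain viability signal not falling by more than 50%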;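 also: 0% = DMSO wells and 100% = triacsin C control wells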
Hep lipid drop: modulators of hepatic lipid droplet formation; inhibition, % at 6.5 µM; hit rate 0.4% among 240,000; AML12 mouse hepatocytes, oleate lipid droplets, BODIPY imaging; AID 1656;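 active = lipid droplet intensity inhibited by at least 50%, with more than 500 cells counted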
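Material – mouse AML12 hepatocyte cell line, fixed after treatment · Compound dosing – one dose, 6.5 µM compound · Times – compound with oleate, overnight · Measured by – Image-based BODIPY and DAPI two-channel analysis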
LANA-H2B inh: blocks KSHV LANA binding to histone H2A/H2B. Q9QR71. cell-free LANA-H2A/H2B peptide, fluorescence polarization. inhibition, % (concentration not given with the values). hit rate 0.6% among 320,000; in the data active = inhibition mostly above about 10%, no sharp cut-off; inactive = mostly below about 6.7%
GSK3 alpha inh: blocks human GSK-3 alpha kinase. ADP-Glo luminescence, 60 min. inhibition, % at 10 µM. P49840. hit rate 0.1% among 320,000;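 active = more than half of replicates show inhibition above 20%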;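 also: GST-tagged GSK-3 alpha with peptide substrate and 25 µM ATP; 0% = DMSO neutral wells and 100% = GW8510 positive control wells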
GSK3beta inhib: blocks human GSK3beta kinase activity; activity score (negative = inhibition), % at 10 µM; hit rate 0.038% among 300,000; GST-GSK3beta kinase, ADP-Glo luminescence, 60 min; active compounds read low;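 active = more than half of replicate wells score below -50%, meaning over 50% inhibition versus plate controls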;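 also: 0% = median DMSO wells and -100% = median GW8510 positive control wells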
Target sequence (P49841 whole entry, looked up): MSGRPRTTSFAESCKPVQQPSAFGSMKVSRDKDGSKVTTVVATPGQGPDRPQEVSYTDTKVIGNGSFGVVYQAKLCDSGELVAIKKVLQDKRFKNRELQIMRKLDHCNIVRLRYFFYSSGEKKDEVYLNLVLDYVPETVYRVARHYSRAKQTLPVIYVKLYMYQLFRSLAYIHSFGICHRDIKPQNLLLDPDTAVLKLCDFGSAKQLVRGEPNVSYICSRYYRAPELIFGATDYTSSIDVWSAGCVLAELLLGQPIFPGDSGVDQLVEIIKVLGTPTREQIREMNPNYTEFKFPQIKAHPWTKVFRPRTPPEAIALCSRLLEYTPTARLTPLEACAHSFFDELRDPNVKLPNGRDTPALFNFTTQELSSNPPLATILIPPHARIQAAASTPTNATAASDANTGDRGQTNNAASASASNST
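Assay system: GST-tagged human GSK3beta kinase, cell-free; Input: 1.6 ng GSK3beta; Medium: Tris/MgCl2 kinase buffer; Timing: 60 min enzyme reaction, room temperature; Signal: ADP-Glo luminescence quantifying ADP generated by kinase; Evaluation: score relative to plate controls; Benchmarks: DMSO neutral wells and GW8510 at 20 µM as positive.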
Hep lipid conf: hepatic lipid droplet formation inhibition, confirmed. AML12 mouse hepatocytes, BODIPY lipid droplet imaging; droplets induced with 100 µM oleic acid. hit rate 65% among 870. shares compounds with Hep lipid drop. inhibition, % at 5.2 µM;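 active = inhibition of lipid droplet metric at least 50%, with more than 300 cells in each of four replicates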;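 also: plate controls were DMSO with oleic acid for no effect and 5 µM Triacsin-C for full effect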
AML12 tox img: AML12 hepatocyte cytotoxicity (counter-screen) | shares compounds with Hep lipid drop | AML12 mouse hepatocytes, DAPI nuclear morphology cytotoxicity imaging; active compounds read high; cells fed 100 µM oleate overnight | z-score at 5 µM | hit rate 3% among 870 | AID 463200; in the data active = z-score above about 6.3;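 also: compound exposure lasted overnight at 37 °C before fixation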
AML12 tox ATP: AML12 hepatocyte cytotoxicity, confirmed; 530 tested, under 10 active; shares compounds with Hep lipid drop; cytotoxicity, % at 50 µM; AML12 mouse hepatocyte viability, ATP luminescence; cells loaded with 100 µM oleic acid;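 active = cytotoxicity above 50% in each of four replicates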;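 also: compound exposure lasted overnight at 37 °C before the ATP read; 0% = DMSO-treated cells and 100% = wells with no cells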
An asterisk follows results filed as active; . = no result shown. Hits are enriched below; roughly 1.3% of the tested compounds scored in any of these assays.

SMILES	STK33 inh	H9c2 TAG inh	Hep lipid drop	LANA-H2B inh	GSK3 alpha inh	GSK3beta inhib	Hep lipid conf	AML12 tox img	AML12 tox ATP
O=[N+]([O-])c1ccc(Sc2cccc[n+]2[O-])c2nonc12	.	101.7*	-200.1	.	.	-1.5	.	.	.
COc1ccc2c(c1)c(CC(=O)Nc1ccc(C(C)=O)cc1)c(C)n2C(=O)c1ccc(Cl)cc1	-1.6	.	72.9*	3.4	0.3	2.4	77.1*	-0.587	4.9
CCCCOc1ccccc1C(=O)N(Cc1ccc(C)o1)C1CCS(=O)(=O)C1 (centres undefined)	0.8	.	64.4*	-2.1	-0.6	0.9	96.9*	0.928	10.1
Cc1ncc(CO)c(/C=N/Nc2ccc(C(F)(F)F)cn2)c1O	4.5	.	-14.8	2.4	4.9	0.9	.	.	.
Cc1ccc(NC(=O)CSc2nc(C)c(C)c(C)n2)cc1S(=O)(=O)N1CCOCC1	1.5	-17.4	.	3.1	4.0	.	.	.	.
CCOc1cc([C@@H]2C[C@H]3CN(c4ccccc4)C(=O)[C@]34CCCN24)ccc1OC	-0.2	84.8	79.7*	-0.3	-0.4	0.7	97.3*	0.569	18.9
O=C(CSCc1cnn(-c2ccccc2)c1-n1cccc1)NCC1CCCO1 (centres undefined)	-1.1	.	.	0.2	2.1	1.9	.	.	.
Cc1ccccc1OCC(=O)NCCCNC(=O)c1ccccn1	2.0	.	93.1*	0.8	-0.5	0.7	10.1	-0.455	.
C[C@@H]1CN([C@@H](C)CO)C(=O)CCCn2nncc2CO[C@H]1CN(C)Cc1ccccc1C(F)(F)F	.	8.2	.	.	.	.	.	.	.
O=C(CNc1cc(S(=O)(=O)N2CCCC2)ccc1OCC(F)(F)F)Nc1cccc(C(F)(F)F)c1	-1.9	-13.1	54.1*	10.1	-2.0	3.4	-4.2	0.042	.
CCc1ccccc1NS(=O)(=O)c1cc2c(cc1C)n(C)c(=O)c(=O)n2C	0.0	.	84.6*	-1.9	-1.6	1.1	105.0*	-0.205	8.9
COc1ccc(NC(=O)c2cc(OC)c(OC)c(OC)c2)cc1S(=O)(=O)N1CCCCC1	-0.9	12.1	-5.7	2.1	.	2.0	.	.	.
Cc1cccn2c(=O)c3cc(C#N)c(=NC(=O)c4ccncc4)n(CCCOC(C)C)c3nc12	-0.8	10.7	.	8.9*	8.6	-0.3	.	.	.
CCOc1ccccc1NC(=O)CCCNC(=O)c1ccc(Cl)cc1	4.2	.	73.2*	3.0	0.0	-2.4	77.8*	0.086	8.6
COC(=O)[C@H](Cc1c[nH]c2ccccc12)NC(=O)CCCc1c[nH]c2ccccc12	-1.7	.	60.3*	-2.5	-0.2	1.4	56.5	-0.632	20.2
COc1cc(C2c3cc4c(cc3OC(NNC(N)=O)C2C)OCO4)cc(OC)c1OC (centres undefined)	.	45.6	.	.	.	.	.	.	.
Cc1ccnc(NS(=O)(=O)c2ccc(NS(=O)(=O)c3ccc([N+](=O)[O-])cc3)cc2)n1	0.7	.	-11.6	1.0	-0.6	5.4	.	.	.
CCOc1ccccc1NC(=O)CCCNC(=O)Cn1cnc2sc(C)c(C)c2c1=O	-1.1	.	58.7*	0.8	-1.0	-3.9	64.3	-0.0532	9.4
CCOC(=O)c1cc(-c2csc(N/N=C/c3ccccc3Cl)n2)on1	0.4	9.5	-15.6	-3.4	-1.7	1.2	.	.	.
COc1cccc(COC(=O)C2CCN(S(=O)(=O)c3ccc(C)cc3C)CC2)c1OC	-2.4	-17.9	.	27.3*	-2.1	-0.1	.	.	.
CN(CC(=O)N1CCN(c2ccc(F)cc2)CC1)S(=O)(=O)c1ccc(F)cc1	-0.1	.	-12.5	4.1	0.4	1.6	.	.	.
Cc1cccc(NC(=O)CSc2nc3ccccc3nc2N2CCCC2)c1	-0.6	38.4	62.8*	3.4	-1.9	0.1	102.2*	0.575	8.9
CCn1cc([N+](=O)[O-])c(C(=O)N2N=C(c3ccc4ccccc4c3)CC2c2ccccc2O)n1 (centres undefined)	-2.3	71.1*	79.0*	-0.4	-1.1	3.2	87.8*	-1.62	10.7
Cc1cc(C)c(S(N)(=O)=O)c(C)c1N(C)S(=O)(=O)c1ccccc1	-0.3	-11.7	-1.3	-1.4	1.3	-0.9	.	.	.
O=C(CCC(=O)c1ccc(F)cc1)Nc1cccc(S(=O)(=O)Nc2cccc(Cl)c2)c1	-0.7	.	50.7*	-1.1	-3.2	3.2	-38.6	0.0233	.
SMILES	STK33 inh	H9c2 TAG inh	Hep lipid drop	LANA-H2B inh	GSK3 alpha inh	GSK3beta inhib	Hep lipid conf	AML12 tox img	AML12 tox ATP
COC(=O)CSc1[nH]c2ccccc2c1[N+](=O)[O-]	-1.5	-8.0	3.1	5.6	0.2	0.0	.	.	.
CC(C)Cn1c(N)c(C(=O)COC(=O)c2cc(C3CC3)nc3ccccc23)c(=O)n(C)c1=O	-1.1	.	73.7*	5.6	0.3	.	84.9*	0.0163	.
COc1ccc(CC2(CO)CCN(Cc3ccc(OC(F)(F)F)cc3)CC2)cc1	-1.2	-17.8	7.5	0.4	-2.9	-0.7	.	.	.
O=C(N=C1SC2CS(=O)(=O)CC2N1c1ccc(F)cc1)C1CCCCC1 (centres undefined)	-1.4	.	20.4	-4.7	0.1	-2.7	.	.	.
COc1cccc(NC(=O)CSc2nc3ccccc3nc2N2CCCC2)c1	-0.1	29.8	58.3*	-1.7	-0.4	1.8	99.2*	-0.715	8.0
Cc1ccc(-c2noc(C3CCCN(C(=O)c4cccc(F)c4)C3)n2)cc1 (centres undefined)	-0.4	-2.7	-14.6	16.2*	-1.4	-2.3	.	.	.
CN(C)S(=O)(=O)c1cccc(NC(=O)CC23CC4CC(CC(C4)C2)C3)c1	4.7	9.3	83.9*	1.3	-3.6	-1.7	24.3	-0.171	.
COc1ccccc1CNCC(=O)Nc1cc(S(=O)(=O)N2CCCCC2)ccc1C	.	-24.0	.	.	.	.	.	.	.
COc1ccc(N2CCN(C(c3nnnn3C3CCCC3)C(C)C)CC2)cc1 (centres undefined)	-2.0	-0.6	8.5	3.9	-2.8	1.6	.	.	.
COc1ccc(C2CC(c3cccs3)=NN2C(=O)CSc2nc3ccccc3s2)cc1 (centres undefined)	0.3	.	74.2*	-1.1	1.8	8.7	100.6*	-0.944	4.5
O=C(N/N=C/c1cn(-c2ccccc2)nc1-c1cc2ccccc2o1)c1ccccc1Br	-2.4	.	102.4*	1.3	1.9	1.3	105.3*	1.14	14.8
COc1cccc(CN(CC(=O)NC2CCCCC2)C(=O)c2csnn2)c1	4.3	.	-2.7	4.9	2.0	-1.2	.	.	.
CCOc1ccc(-c2noc(CCCC(=O)NCC3CCCO3)n2)cc1OC (centres undefined)	-2.0	.	0.4	0.7	-0.5	0.2	.	.	.
COCCNC(=O)c1c[nH]c2ccc(S(=O)(=O)Nc3ccccc3F)cc2c1=O	1.3	.	-2.6	-3.2	3.3	2.3	.	.	.
